Screening results (PubChem)
Most compounds without a hit are left out; they make up all but 2.9% or so of the library.
Dynein transport – blocks dynein driven cargo transport along microtubules | 3617.4 mouse cells, GR-EGFP nuclear translocation imaging; test concentration mostly 20 µM; stimulated with dexamethasone, 1 µM; stronger effect = lower value | AID 1381 | z-score, hits read low | hit rate 0.47% among 220,000;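 active = plate z-score of nuclear minus cytoplasmic receptor signal below a set negative limit, without overly bright fluorescence or cell loss, cut at about -3.5 in these data, passing the limit was not always enough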;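 also: z-score of nuclear minus cytoplasmic ring GR-EGFP intensity difference per well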
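Medium: Induction medium lacking tetracycline, stripped serum | Probe or stimulus: 1.0 µM final dexamethasone stimulus | Schedule: 48 h induction, then 1 h compound, then 30 min agonist, 37 °C | Signal: Automated 10x imaging of fixed Hoechst-stained cells | Evaluation: Per-cell GR-EGFP intensity, nucleus versus surrounding cytoplasmic ring, well-averaged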
MEKK2 mut-MEK5 – signal of MEK5 binding to mutant human MEKK2 PB1 domain; hit rate 0.35% among 290,000; percent response, % at 10 µM; AID 1530; bead flow cytometry, Alexa488-MEK5 binding to MEKK2 mutant; in the data active = percent response above about 24%, passing the limit was not always enough
MEKK2 WT-MEK5 – raises or lowers MEK5 binding to wildtype human MEKK2 PB1 domain | bead flow cytometry, Alexa488-MEK5 binding to MEKK2 WT; actives lie on both sides | binding response (% of control), % at 10 µM | hit rate 1.1% among 290,000; in the data active = binding response below about 67% or above about 130%
ATG4B inhibitor – blocks human ATG4B protease cleavage of LC3 substrate; hit rate 0.51% among 340,000; Q9Y4P1; ATG4B cleavage of LC3-PLA2, NBD-HPC fluorescence, 1 h; inhibition, % at 8.33 µM; in the data active = inhibition above about 40%
B2AR ag – agonists of human beta-2 adrenergic receptor inducing internalization; P07550; Am2.2-beta2AR cells, FAP receptor internalization, flow cytometry; response, % (test concentration not listed); hit rate 0.43% among 340,000; AID 504454;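 active = response above a set limit, near 3 SD of response in nonfluorescent compounds, cut at about 42% in these data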
MEKK3 PB1 HTS – MEKK3-MEK5 PB1 interaction, increase or decrease | Q99759 | binding response (% of control), % at 10 µM | hit rate 1.4% among 290,000 | AID 1529 | bead-based flow cytometry, Alexa488-MEK5 binding to MEKK3; actives lie on both sides; 0 = blocked by unlabeled MEK5, 100 = vehicle;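 active = binding response more than 3 SD above or below the average of its plate-row segment, actives on both sides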;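 also: Alexa488 bead fluorescence after subtracting the streptavidin-only scavenger bead signal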
Target sequence (Q99759 whole entry, looked up): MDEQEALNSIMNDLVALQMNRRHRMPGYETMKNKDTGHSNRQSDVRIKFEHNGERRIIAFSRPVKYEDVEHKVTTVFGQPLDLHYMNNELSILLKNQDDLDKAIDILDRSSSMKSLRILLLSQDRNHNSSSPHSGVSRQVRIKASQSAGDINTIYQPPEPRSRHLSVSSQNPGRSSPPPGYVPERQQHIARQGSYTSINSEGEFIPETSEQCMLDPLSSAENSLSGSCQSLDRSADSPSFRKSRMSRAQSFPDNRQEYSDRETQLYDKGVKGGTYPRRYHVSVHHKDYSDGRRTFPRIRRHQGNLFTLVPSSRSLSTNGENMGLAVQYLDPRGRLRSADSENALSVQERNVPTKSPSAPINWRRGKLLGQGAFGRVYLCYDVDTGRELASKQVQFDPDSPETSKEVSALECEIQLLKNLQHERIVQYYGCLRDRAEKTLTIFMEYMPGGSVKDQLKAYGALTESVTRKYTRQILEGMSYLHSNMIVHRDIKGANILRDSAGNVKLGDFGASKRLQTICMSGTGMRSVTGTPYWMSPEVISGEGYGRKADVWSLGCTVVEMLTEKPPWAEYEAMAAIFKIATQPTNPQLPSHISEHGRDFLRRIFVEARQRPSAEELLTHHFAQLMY
Starred values were filed as active, the others as inactive; · = not tested or not shown; [ ] = dose if it differs, or a comment.

SMILES	Dynein transport	MEKK2 mut-MEK5	MEKK2 WT-MEK5	ATG4B inhibitor	B2AR ag	MEKK3 PB1 HTS
COC(=O)c1cc(=O)n(Cc2ccc3c(c2)OCO3)c(=Nc2ccccc2)s1	-3.5*	3	97	-8	4	101
Cc1ccc(S(=O)(=O)N(CCCO)Cc2cc3c(C)ccc(C)c3[nH]c2=O)cc1	0.65	-12	-2.0*	-8	-2	90
CCOc1cc(/C=N/N=C2/NC(=O)C(CC(=O)O)S2)ccc1OCc1ccccc1Cl (stereo unspecified)	-0.1	-1	112	17	8	109
CCCn1c(N)c(C(=O)CSc2nncs2)c(=O)[nH]c1=O	·	·	·	-1	-14	·
CCc1ccc(CN(Cc2cccnc2)C(=O)/C=C/c2ccc(OC)cc2)cc1	·	32*	138*	5	-45	108
O=C(CSC(=S)N1CCCC1)N1CCN(S(=O)(=O)c2ccccc2F)CC1	·	·	·	-6	-5	·
CCCCCCCN1C2=NCCCN2c2ccccc21	-0.17	8	108	12	-4	109
CCOC(=O)N1CCN(C(=O)C2CCN(C(=O)c3ccccc3C)CC2)CC1	·	·	·	-10	49*	·
COc1ccc(C)c2sc(N(CCCN(C)C)C(=O)c3ccc(S(=O)(=O)N4CCc5ccccc5C4)cc3)nc12	·	·	·	-1	51*	·
Cc1ccccc1NC(=O)COc1coc(CN2CCN(c3ccccc3)CC2)cc1=O	·	·	·	-1	2	·
CN=C(C[N+](=O)[O-])NCCSCc1ccc(CN(C)C)o1	·	·	·	-1	-11	·
CN(C)CCCN(C(=O)c1ccc(S(=O)(=O)N2CCc3ccccc32)cc1)c1nc2c(Cl)cccc2s1	·	58*	257*	2	33	109
CCN(CC)c1ccc(/C=C/C(=O)C2C(=O)C=C(C)OC2=O)cc1 (stereo unspecified)	-2.7	61*	72	-1	-75	108
CC(=O)NCCCC(=O)NNC1CC(=O)N(c2cccc(Cl)c2)C1=O (stereo unspecified)	-0.15	6	104	3	0	106
CC(C)(C)OC(=O)N1CCC(c2c(C(=O)NCC3CCN(C4CCCC4)C3)cnn2-c2ccccc2)CC1 (stereo unspecified)	·	9	114	-7	-17	106
Cc1cc(C)c2c(c1)/C(=C/C(=O)c1ccc(Br)s1)C(=O)N2	-0.9	-1	95	5	65*	101
COc1ccc(CNCCc2ccccc2)cc1OCC(N)=O	-0.24	7	106	-2	2	98
O=C(N[C@@H](Cc1ccccc1)C(=O)CCl)OCc1ccccc1	·	·	·	4	47*	·
OCCN1CCN(C(c2cccs2)c2ccc3cccnc3c2O)CC1 (stereo unspecified)	0.88	-11	68*[inhibitor]	·	·	97
O=C(C1CCN(c2ncnc3c2nc2n3CCCCC2)CC1)N1CCN(c2cccc(Cl)c2)CC1	·	-11	94	47*	19	93
O=C(O)CN1C(=O)/C(=C\c2ccccc2OCc2ccc(Cl)cc2Cl)SC1=S	·	15	108	37	0	109
CCOC(=O)c1cc(-c2ccccc2)n(CCC(=O)N2CCN(c3ccc(OC)cc3)CC2)c1C	-0.1	-1	2.0*	-6	-9	95
CC1CCCC(C)N1C(=O)c1ccc2c(c1)S(=O)(=O)c1ccccc1C2=O (stereo unspecified)	·	-26	-12*[inhibitor]	-6	2	0.0*[inhibitor]
COc1cccc(CC2(CO)CCCN(Cc3cn[nH]c3-c3ccccc3)C2)c1 (stereo unspecified)	-0.16	13	111	-9	2	104
CCCCc1oc2ccccc2c1C(=O)c1cc(I)c(OCCN(CC)CC)c(I)c1	0.12	51*	163*	1	9	119
O=C(O)/C=C/C(=O)c1ccc2c(c1)CCc1ccccc1-2	·	·	·	16	96*	·
Cc1ccc(/C=C2\SC(=S)N(/N=C/c3cc([N+](=O)[O-])ccc3O)C2=O)o1	0.3	-19	70	47*	2	87
